Assay results: ChEMBL document CHEMBL1127321, “Synthesis and photodynamic activities of silicon 2,3-naphthalocyanine derivatives” (J Med Chem, 1994)

Assays:
[1] = Tested for extracellular drug concentration required to kill 50 percent of V-79 cells after one hour incubation period; conditions: Chinese hamster, V79 cells; read-out: LD50
[2] = Tested for extracellular drug concentration required to kill 50 percent of V-79 cells after one hour incubation period and subsequent exposure red light; conditions: Chinese hamster, V79 cells; read-out: LD50
[3] = Tumor/muscle uptake ratio after 2 day; format: functional, Muscle tissue
Outline: (§1)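 The ratio of tumour uptake (μg/g) to muscle uptake (μg/g), or to plasma concentration (μg/mL), was taken at each time point. Mice were EMT-6-bearing BALB/c (n = 3) given 1 μmol/kg iv in 10% Cremophor emulsion. Dye was measured by fluorescence (ex 766, em 780 nm) in DMF extracts and quantified against tissue-specific calibration curves.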

[4] = system: Mus musculus; experiment: Mean tissue uptake in tumor determined in tumor-bearing mice after 7 day by intravenous administration at 1 umol/kg; format: functional
Outline: (§2)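 Male BALB/c AnN mice carrying intradermal EMT-6 tumours on the hind thighs (2×10^5 cells; used 6-8 days later at 4-8 mm diameter) received 1 μmol/kg iv via the tail vein in 10% Cremophor emulsion. Plasma from orbital-sinus blood and excised tissue were extracted with DMF overnight at 37 °C, then centrifuged. Dye was read by fluorescence (ex 766, em 780 nm) against per-tissue calibration curves. Mean with SE, n = 3.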

[5] = system: Mus musculus; experiment: Mean tissue uptake in skin determined in tumor-bearing mice after 1 day by intravenous administration at 1 umol/kg; format: functional
Outline: as §2

[6] = Tumor/plasma uptake ratio after 6 hr; format: functional
Outline: as §1

[7] = system: Mus musculus; experiment: Mean tissue uptake in skin determined in tumor-bearing mice after 2 day by intravenous administration at 1 umol/kg; format: functional
Outline: as §2

[8] = Tumor/plasma uptake ratio after 12 hr; format: functional
Outline: as §1

[9] = system: Mus musculus; experiment: Mean tissue uptake in tumor determined in tumor-bearing mice after 3 day by intravenous administration at 1 umol/kg; format: functional
Outline: as §2

[10] = system: Mus musculus; experiment: Tested for plasma concentration in tumor-bearing mice after 7 day by intravenous administration at 1 umol/kg; format: functional
Outline: as §2

[11] = Tumor/muscle uptake ratio after 6 hr; format: functional, Muscle tissue
Outline: as §1

[12] = Tumor/muscle uptake ratio after 1 hr; format: functional, Muscle tissue
Outline: as §1

[13] = system: Mus musculus; experiment: Mean tissue uptake in tumor determined in tumor-bearing mice after 2 day by intravenous administration at 1 umol/kg; format: functional
Outline: as §2

[14] = Tumor/plasma uptake ratio after 1 hr; format: functional
Outline: as §1

[15] = system: Mus musculus; experiment: Mean tissue uptake in skin determined in tumor-bearing mice after 6 hr by intravenous administration at 1 umol/kg; format: functional
Outline: as §2

[16] = Tumor/muscle uptake ratio after 1 day; format: functional, Muscle tissue
Outline: as §1

[17] = system: Mus musculus; experiment: Mean tissue uptake in muscle determined in tumor-bearing mice after 12 hour by intravenous administration at 1 umol/kg; format: functional
Outline: as §2

[18] = system: Mus musculus; experiment: Tested for plasma concentration in tumor-bearing mice after 12 hour by intravenous administration at 1 umol/kg; format: functional
Outline: as §2

[19] = system: Mus musculus; experiment: Tested for plasma concentration in tumor-bearing mice after 3 day by intravenous administration at 1 umol/kg; format: functional
Outline: as §2

[20] = system: Mus musculus; experiment: Mean tissue uptake in muscle determined in tumor-bearing mice after 3 hour by intravenous administration at 1 umol/kg; format: functional
Outline: as §2

[21] = Tumor/muscle uptake ratio after 12 hr; format: functional, Muscle tissue
Outline: as §1

[22] = system: Mus musculus; experiment: Mean tissue uptake in skin determined in tumor-bearing mice after 3 hr by intravenous administration at 1 umol/kg; format: functional
Outline: as §2

[23] = system: Mus musculus; experiment: Tested for plasma concentration in tumor-bearing mice after 6 hour by intravenous administration at 1 umol/kg; format: functional
Outline: as §2

[24] = system: Mus musculus; experiment: Mean tissue uptake in skin determined in tumor-bearing mice after 1 hr by intravenous administration at 1 umol/kg; format: functional
Outline: as §2

[25] = system: Mus musculus; experiment: Mean tissue uptake in muscle determined in tumor-bearing mice after 2 day by intravenous administration at 1 umol/kg; format: functional
Outline: as §2

[26] = Tumor/plasma uptake ratio after 3 hr; format: functional
Outline: as §1

[27] = system: Mus musculus; experiment: Mean tissue uptake in tumor determined in tumor-bearing mice after 12 hour by intravenous administration at 1 umol/kg; format: functional
Outline: as §2

[28] = Tumor/muscle uptake ratio after 3 days; format: functional, Muscle tissue
Outline: as §1

[29] = system: Mus musculus; experiment: Mean tissue uptake in skin determined in tumor-bearing mice after 7 days by intravenous administration at 1 umol/kg; format: functional
Outline: as §2

[30] = Tumor/muscle uptake ratio after 7 days; format: functional, Muscle tissue
Outline: as §1

[31] = Tumor/plasma uptake ratio after 1 day; format: functional
Outline: as §1

[32] = system: Mus musculus; experiment: Mean tissue uptake in skin determined in tumor-bearing mice after 3 days by intravenous administration at 1 umol/kg; format: functional
Outline: as §2

[33] = system: Mus musculus; experiment: Tested for plasma concentration in tumor-bearing mice after 1 day by intravenous administration at 1 umol/kg; format: functional
Outline: as §2

[34] = system: Mus musculus; experiment: Mean tissue uptake in skin determined in tumor-bearing mice after 12 hr by intravenous administration at 1 umol/kg; format: functional
Outline: as §2

[35] = system: Mus musculus; experiment: Mean tissue uptake in muscle determined in tumor-bearing mice after 3 days by intravenous administration at 1 umol/kg; format: functional
Outline: as §2

[36] = system: Mus musculus; experiment: Mean tissue uptake in muscle determined in tumor-bearing mice after 7 days by intravenous administration at 1 umol/kg; format: functional
Outline: as §2

[37] = system: Mus musculus; experiment: Mean tissue uptake in tumor determined in tumor-bearing mice after 1 day by intravenous administration at 1 umol/kg; format: functional
Outline: as §2

[38] = Tumor/plasma uptake ratio after 2 day; format: functional
Outline: as §1

[39] = Tumor/plasma uptake ratio after 3 days; format: functional
Outline: as §1

[40] = system: Mus musculus; experiment: Mean tissue uptake in muscle determined in tumor-bearing mice after 1 hour by intravenous administration at 1 umol/kg; format: functional
Outline: as §2

[41] = system: Mus musculus; experiment: Mean tissue uptake in tumor determined in tumor-bearing mice after 6 hour by intravenous administration at 1 umol/kg; format: functional
Outline: as §2

[42] = system: Mus musculus; experiment: Tested for plasma concentration in tumor-bearing mice after 1 hour by intravenous administration at 1 umol/kg; format: functional
Outline: as §2

[43] = system: Mus musculus; experiment: Mean tissue uptake in tumor determined in tumor-bearing mice after 3 hour by intravenous administration at 1 umol/kg; format: functional
Outline: as §2

[44] = system: Mus musculus; experiment: Tested for plasma concentration in tumor-bearing mice after 3 hour by intravenous administration at 1 umol/kg; format: functional
Outline: as §2

[45] = system: Mus musculus; experiment: Mean tissue uptake in tumor determined in tumor-bearing mice after 1 hour by intravenous administration at 1 umol/kg; format: functional
Outline: as §2

[46] = system: Mus musculus; experiment: Mean tissue uptake in muscle determined in tumor-bearing mice after 6 hour by intravenous administration at 1 umol/kg; format: functional
Outline: as §2

[47] = system: Mus musculus; experiment: Tested for plasma concentration in tumor-bearing mice after 2 day by intravenous administration at 1 umol/kg; format: functional
Outline: as §2

[48] = system: Mus musculus; experiment: Mean tissue uptake in muscle determined in tumor-bearing mice after 1 day by intravenous administration at 1 umol/kg; format: functional
Outline: as §2

[49] = Tumor/muscle uptake ratio after 3 hr; format: functional, Muscle tissue
Outline: as §1

SMILES: CCCCCC[Si](CCCCCC)(CCCCCC)O[Si]1(O[Si](CCCCCC)(CCCCCC)CCCCCC)n2c3c4cc5ccccc5cc4c2/N=C2N=C(/N=c4/c5cc6ccccc6cc5/c(n41)=N/C1=NC(=N\3)/c3cc4ccccc4cc31)c1cc3ccccc3cc1\2
- CC50 at 1 h [1]: 46 µM
- CC50 at 1 h [2]: 29 µM

SMILES: CC(C)(C)[Si](C)(C)O[Si]1(O[Si](C)(C)C(C)(C)C)n2c3c4cc5ccccc5cc4c2/N=C2N=C(/N=c4/c5cc6ccccc6cc5/c(n41)=N/C1=NC(=N\3)/c3cc4ccccc4cc31)c1cc3ccccc3cc1\2
- CC50 at 1 h [1]: 36 µM
- CC50 at 1 h [2]: 12 µM

SMILES: CC(C)C(C)(C)[Si](C)(C)O[Si]1(O[Si](C)(C)C(C)(C)C(C)C)n2c3c4cc5ccccc5cc4c2/N=C2N=C(/N=c4/c5cc6ccccc6cc5/c(n41)=N/C1=NC(=N\3)/c3cc4ccccc4cc31)c1cc3ccccc3cc1\2
- Ratio [3]: 9.1
- Tissue distribution [4]: 0.51 µg/g
- Tissue distribution [5]: 0.46 µg/g
- Ratio [6]: 0.07
- Tissue distribution [7]: 0.43 µg/g
- Ratio [8]: 0.16
- Tissue distribution [9]: 0.77 µg/g
- Blood clearance [10]: 0 µg/mL
- Ratio [11]: 0.7
- Ratio [12]: 3.6
- Tissue distribution [13]: 0.73 µg/g
- CC50 at 1 h [1]: 6.5 µM
- Ratio [14]: 0.03
- Tissue distribution [15]: 0.36 µg/g
- Ratio [16]: 6.4
- Tissue distribution [17]: 0.09 µg/g
- CC50 at 1 h [2]: 5.5 µM
- Blood clearance [18]: 5.51 µg/mL
- Blood clearance [19]: 0.02 µg/mL
- Tissue distribution [20]: 0.32 µg/g
- Ratio [21]: 10
- Tissue distribution [22]: 0.51 µg/g
- Blood clearance [23]: 9.12 µg/mL
- Tissue distribution [24]: 0.13 µg/g
- Tissue distribution [25]: 0.08 µg/g
- Ratio [26]: 0.04
- Tissue distribution [27]: 0.9 µg/g
- Ratio [28]: 5.9
- Tissue distribution [29]: 0.35 µg/g
- Ratio [30]: 6.4
- Ratio [31]: 0.34
- Tissue distribution [32]: 0.44 µg/g
- Blood clearance [33]: 2.06 µg/mL
- Tissue distribution [34]: 0.56 µg/g
- Tissue distribution [35]: 0.13 µg/g
- Tissue distribution [36]: 0.08 µg/g
- Tissue distribution [37]: 0.71 µg/g
- Ratio [38]: 3.5
- Ratio [39]: 38
- Tissue distribution [40]: 0.12 µg/g
- Tissue distribution [41]: 0.65 µg/g
- Blood clearance [42]: 12.94 µg/mL
- Tissue distribution [43]: 0.46 µg/g
- Blood clearance [44]: 11.28 µg/mL
- Tissue distribution [45]: 0.43 µg/g
- Tissue distribution [46]: 0.98 µg/g
- Blood clearance [47]: 0.21 µg/mL
- Tissue distribution [48]: 0.11 µg/g
- Ratio [49]: 1.4

SMILES: CCCCCCCCCCCCCCCCCC[Si](C)(C)O[Si]1(O[Si](C)(C)CCCCCCCCCCCCCCCCCC)n2c3c4cc5ccccc5cc4c2/N=C2N=C(/N=c4/c5cc6ccccc6cc5/c(n41)=N/C1=NC(=N\3)/c3cc4ccccc4cc31)c1cc3ccccc3cc1\2
- CC50 at 1 h [1]: 4.2 µM
- CC50 at 1 h [2]: 1.8 µM
